Screening data: PubChem, The Scripps Research Institute Molecular Screening Center
OXTR potentiate – potentiators of human oxytocin receptor; P30559; CHO-OTR cells, Fluo-8 calcium fluorescence, potentiator mode; 0% = oxytocin EC15, 100% = EC100; activation, % at 3 µM; 0.061% of 320,000 active;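 active means activation above that plate's cutoff, the mean activation of tested compounds plus 3 SD, cut at about 6.6% in these data, passing the limit was not always enough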;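 further: 100% uses oxytocin at 75 nM as the full agonist control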
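Assay system: CHO cell line stably expressing human OTR | Also added: Oxytocin at about EC15, sub-maximal agonist stimulus | Times: Compound 6 min at room temperature before oxytocin, 100 s read | Measured by: Fluo-8 intracellular calcium fluorescence, ex 470-495, em 515-575 nm | Controls: EC15 oxytocin alone as 0%, 75 nM oxytocin as 100%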
CHO parental Ca – counter-screen for OX1R antagonists: effect in parental CHO cells; parental CHO-K1, ATP-induced calcium, Fluo-8 fluorescence; AID 463079; inhibition, % at 5.6 µM; 0.63% of 330,000 active;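 active means inhibition above that plate's mean sample inhibition plus 3 SD, cut at about 26% in these data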;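 further: 0% = ATP-challenged DMSO wells and 100% = DMSO wells without ATP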
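test system = CHO parental line | reagent = ATP stimulus | measured by = intracellular calcium via Fluo-8 no-wash fluorescent dye | control set = ATP and no-ATP DMSO wells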
OX1R antag-1 – blocks the human orexin 1 receptor | O43613 | OX1R-expressing cells, FRET antagonist read-out | inhibition, % at 6.6 µM | 1.8% of 330,000 active | AID 485270; in the data active means inhibition mostly above about 38%, no sharp cut-off; inactive means mostly below about 40%;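 further: 0% = agonist challenge alone and 100% = reference antagonist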
OXTR agonist – human OXTR agonism; 0.32% of 320,000 active; activation, % at 3 µM; P30559; CHO-OTR cells, Fluo-8 calcium fluorescence; normalized: DMSO 0%, oxytocin 100%;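 active means activation above the mean of all tested compounds plus 3 SD, cutoff set per screening run, cut at about 20% in these data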;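 further: peak over basal fluorescence ratio from a 100 s FLIPR kinetic read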
V1aR counter – counter-screen for oxytocin receptor agonists: human V1a receptor agonists. CHO-V1R cells, Fluo-8 calcium fluorescence, agonist mode; 0% DMSO, 100% 3 nM vasopressin. activation, % at 3 µM. 0.25% of 320,000 active. AID 2797;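 active means activation above the mean activation of all tested compounds plus 3 SD, per screening run, cut at about 20% in these data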;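 further: signal is peak over basal fluorescence ratio across a 100 second FLIPR read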
Target sequence (P37288 whole entry, looked up): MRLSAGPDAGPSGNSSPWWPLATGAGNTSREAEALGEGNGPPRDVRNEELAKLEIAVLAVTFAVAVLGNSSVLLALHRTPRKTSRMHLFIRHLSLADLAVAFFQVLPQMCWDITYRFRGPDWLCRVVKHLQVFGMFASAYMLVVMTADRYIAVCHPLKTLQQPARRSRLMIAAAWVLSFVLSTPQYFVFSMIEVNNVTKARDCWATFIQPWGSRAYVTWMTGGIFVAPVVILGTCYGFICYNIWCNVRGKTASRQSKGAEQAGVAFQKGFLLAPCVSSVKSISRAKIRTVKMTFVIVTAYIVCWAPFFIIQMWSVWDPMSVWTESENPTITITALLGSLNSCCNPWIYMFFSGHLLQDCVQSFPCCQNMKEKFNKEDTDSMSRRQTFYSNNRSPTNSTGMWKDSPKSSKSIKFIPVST
OX1R antag-2 – blocks the human orexin 1 receptor. AID 434989. inhibition, % at 5 µM. O43613. CHO/OX1R cells, Fluo-8 calcium fluorescence, orexin A. 0.43% of 330,000 active;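 active means inhibition above its plate's threshold, mean inhibition of all tested compounds on the plate plus 3 SD, cut at about 37% in these data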;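 further: 0% = orexin A challenge wells and 100% = SB-334867-A antagonist wells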
OX1R Ca confirm – confirmation of human orexin 1 receptor antagonists | shares compounds with OX1R antag-2 | CHO/OX1R cells, orexin A calcium Fluo-8 fluorescence | inhibition, % at 5 µM | 38% of 1,100 active | AID 492963; in the data active means inhibition above about 29%;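 further: 0% = agonist challenge alone and 100% = reference antagonist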
CHO Ca counter – counter-screen for OX1R antagonists: effect in parental CHO cells; shares compounds with OX1R antag-2; parental CHO-K1, ATP-induced calcium, Fluo-8 fluorescence; inhibition, % at 5.6 µM; 9.3% of 1,100 active; AID 492965;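 active means inhibition above a per-plate limit, the mean inhibition of that plate's test compounds plus 3 SD, cut at about 25% in these data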;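 further: 0% = ATP challenge with DMSO and 100% = DMSO without ATP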
* hit, by the source's call; nt = no result shown. Hits are enriched below; roughly 2.7% of the tested compounds scored in any of these assays.

SMILES	OXTR potentiate	CHO parental Ca	OX1R antag-1	OXTR agonist	V1aR counter	OX1R antag-2	OX1R Ca confirm	CHO Ca counter
O=C(O)c1cccc(N2C(=O)CSC2c2ccccc2)c1 (configuration not stated)	-1	-1	-3	0	0	18	nt	nt
CCn1nc(C(=O)Nc2cccc3ccccc23)c(Cl)c1Cl	-21	-25	20	-2	-2	35	-12	-21
CCN(CC)C(=O)C1c2ccccc2Oc2ccccc21	-8	13	31	48*	64*	24	-7	-6
C=CCNC(=O)C1CCN(S(=O)(=O)c2ccc3ccccc3c2)CC1	-7	1	4	0	0	-4	nt	nt
O=C(NCCc1ccccc1Cl)c1ccc2nc3ccccc3c(=O)n2c1	-14	-21	-6	-1	1	-19	nt	nt
CCOc1ccc(NC2=C(Cl)C(=O)N(Cc3ccccc3)C2=O)cc1	-9	5	33	-1	0	51*	-7	-8
O=C(Nc1cccc2ccccc12)NC(Cc1ccccc1)C(=O)O (configuration not stated)	-14	16	8	-1	0	5	nt	nt
CCN(CC)c1ccc2c(c1)oc(=O)c1c(Cl)cc(=O)oc12	-13	16	22	8	7	28	80*	56*
COc1ccc(/C=C(/NC(=O)c2ccco2)C(=O)N2CCCCC2)cc1	-3	-8	42	0	1	-13	nt	nt
C(=C\c1ccccc1)/CSc1nnc(-c2ccccc2)n1Cc1ccco1	-6	-8	9	0	-1	4	nt	nt
O=C(Nc1nccs1)[C@@H]1CCCN1S(=O)(=O)c1ccc(Cl)cc1	-4	-12	32	2	2	15	nt	nt
O=c1[nH]c(Sc2ccc([N+](=O)[O-])cc2[N+](=O)[O-])nc2ccccc12	-2	-10	69	4	5	-1	nt	nt
CCCCN(CC)CCCNC(=O)CN1C(=O)CSc2ccc(S(=O)(=O)N3CCOCC3)cc21	0	9	25	1	1	-11	nt	nt
Cc1ccc(C(=O)Nc2cccc(-c3cn4ccccc4n3)c2)cc1	-6	-18	44	-2	-1	-21	nt	nt
CCOc1cc2c(cc1/C=C/c1noc(C)c1[N+](=O)[O-])OC(C)C2 (configuration not stated)	-15	18	21	14	16	26	51*	44*
CCOC(=O)N/N=C/c1ccccc1F	-2	-9	7	-1	-1	-5	nt	nt
COc1ccc(C2CC(=O)c3cnc(N4CCc5ccccc54)nc3C2)cc1OC (configuration not stated)	-8	-12	9	1	1	4	nt	nt
O=c1[nH]c2ccccc2nc1-c1ccccc1	4	-14	25	-1	-1	-16	nt	nt
CCOC(=O)[C@H]1[C@H]2COc3cc(OC)ccc3[C@@H]2N2C(=O)CN(Cc3ccc(OC)cc3)C(=O)[C@@]12C	0	-20	2	0	0	-42	nt	nt
O=C(COC(=O)c1cccs1)c1ccc2ccccc2c1	-13	20	37	0	3	38	8	-3
O=C(COc1ccc(C(=O)NCc2cccnc2)cc1)Nc1cccc(C(F)(F)F)c1	-18	16	34	8	10	28	12	17
CC(C)C(C)NC(=O)COC(=O)C1CCN(S(=O)(=O)c2ccc3c(c2)OCCO3)CC1 (configuration not stated)	5	-3	11	-1	0	-31	nt	nt
CN(C)CCCNc1cc(C(C)(C)C)nc2c(-c3ccc(Cl)cc3)cnn12	0	13	9	9	5	31	25	-3
CCOc1ccc2nc(SCCNS(=O)(=O)c3ccccc3)sc2c1	-11	9	26	1	6	50*	-4	0
COc1ccc(C(=O)NCCn2ccc3ccccc32)cc1OC	-2	-3	2	0	0	-11	nt	nt
SMILES	OXTR potentiate	CHO parental Ca	OX1R antag-1	OXTR agonist	V1aR counter	OX1R antag-2	OX1R Ca confirm	CHO Ca counter
O=C(Cn1ncc(Cl)c(Cl)c1=O)c1ccc(Cl)cc1	-26	13	14	-3	-1	22	43*	31*
CCC1(c2ccccc2)ON(c2c(Br)cccc2Br)C1=O (configuration not stated)	-4	-10	13	-2	-1	-24	nt	nt
COc1ccc(C(=O)N2CCN(S(=O)(=O)c3ccc4c(c3)OCCO4)CC2)cc1OC	-8	-15	2	0	0	-25	nt	nt
CCOC(=O)/C(C#N)=N/Nc1ccccc1C#N	-6	-7	10	4	5	-6	nt	nt
Cc1cc(NC(=O)c2cccc([N+](=O)[O-])c2)no1	-12	-10	11	0	4	-16	nt	nt
CCN(c1ccccc1)S(=O)(=O)c1ccc(Cl)c(NC(=O)COC(=O)C2CC2C)c1 (configuration not stated)	-11	10	17	-2	0	27	-5	-8
CN1CCN(c2ccc([N+](=O)[O-])cc2NC(=O)c2ccco2)CC1	-10	-20	31	-1	0	0	nt	nt
O=S(=O)(c1ccc2c(c1)OCCO2)N1CCN(Cc2ccccc2)CC1	-3	-2	15	-1	-1	28	-4	-4
CC(=O)Nc1ccc(S(=O)(=O)NCCC(=O)N2CCc3ccccc32)cc1	-4	14	5	-1	0	-16	nt	nt
O=[N+]([O-])C1=CC=C2C(=NC3(CCCCC3)N2O)C1=NC1CCCCC1	-6	2	-2	-2	-1	-9	nt	nt
CCOC(=O)[C@H]1[C@H]2COc3ccc(Cl)cc3[C@@H]2N2C(=O)c3cc(F)ccc3NC(=O)[C@@]12C	-10	-14	9	0	0	-14	nt	nt
CCN(c1ccccc1)S(=O)(=O)c1cc(C(=O)Nc2ccc(F)c(F)c2)ccc1F	-10	-2	37	5	10	27	38*	9
CCOC(=O)c1ccc(NC(=S)N2CCSC2c2ccc(Cl)cc2)cc1 (configuration not stated)	-12	28	3	38*	39*	40	91*	73*
NS(=O)(=O)c1cccc(NC(=O)COC(=O)CNC(=O)c2ccc(-c3ccccc3)cc2)c1	-9	6	10	0	0	16	nt	nt
Cc1ccc(S(=O)(=O)N2[C@@H](c3ccc(C(C)(C)C)cc3)C(C(=O)O)=CC[C@H]2c2ccc(C(C)C)cc2)cc1	-10	29	-8	0	-1	7	nt	nt
